Shown is part of a subset that was picked to be rich in hits.
XiGFP reactiv: activators of inactive X chromosome reactivation, primary screen, imaging, XiGFP fibroblasts, GFP high-content imaging, set 2. XiGFP mouse fibroblasts, % GFP-positive cells imaging, 3 d; cells co-treated with 5-aza-dC sensitizer; scaled so ellipticine positive control = 100%. activation, % at 7.58 µM. 360,000 compounds, 0.055% hits. AID 743238, 2013;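 active = mean normalized replicate activation at least 10% and every replicate at or above 10%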;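 also: 0% = median of on-plate neutral control wells and 100% = ellipticine 6 µM median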
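assay system = SV40-immortalized XiGFP fibroblast cells, line 68-5-11 | buffer or medium = DMEM plus 5-aza-dC sensitizer | doses = single-point pinned compound dosing | times = 3-day compound exposure, then 15 min fixation at room temperature | benchmarks = positive control ellipticine, 6 µM final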
ABCB6 inh 2: ABCB6 transporter inhibitors, primary screen, K562-ABCB6 cells, flow cytometry, MLPCN library. ATP-binding cassette sub-family B member 6 (Homo sapiens), Q9NP58. K562-ABCB6 porphyrin accumulation, 1 h; stronger effect = lower value. fluorescence ratio to DMSO, % at 10 µM. 360,000 compounds, 0.19% hits. AID 602162, 2011;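 active = fluorescence ratio to DMSO below 75%, the collection mean minus 3 SD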;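 also: signal is porphyrin accumulated inside mitochondria; 100% equals median channel fluorescence of DMSO control wells; lower ratio means ABCB6 inhibition with less porphyrin fluorescence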
Myeloid diff 2: induction of myeloid progenitor differentiation, primary screen, cell-based, flow cytometry, MLPCN library | ER-HoxA9 myeloid progenitors, lysozyme-GFP differentiation | calls only at 10 µM | 360,000 compounds, 1% hits | AID 624256, 2012;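 active = normalized GFP-positive differentiation at or above the plate's own cutoff, the solvent-only control mean plus 3 SD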;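 also: cells exposed to compound for four days before flow analysis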
ABCB6 inh CP1: ABCB6 transporter inhibitors, confirmation, K562-ABCB6 cells, flow cytometry, cherry pick 1 | shares compounds with ABCB6 inh 2 | K562-ABCB6 porphyrin accumulation, 1 h; stronger effect = lower value | ratio response (% of DMSO), % at 10 µM | 700 tested, under 10 active;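 active = repeat-averaged ratio response below 75% of DMSO, the collection mean minus 3 SD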;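 also: median porphyrin fluorescence at 575 nm with 488 nm excitation from mitochondria; lower ratio means less porphyrin signal so ABCB6 inhibition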
Numbers without * were called inactive; i = inactive; ? = inconclusive; nt = not tested or not shown; + = active, no number.

SMILES	XiGFP reactiv	ABCB6 inh 2	Myeloid diff 2	ABCB6 inh CP1
C[C@@H]1CN([C@@H](C)CO)C(=O)Cc2cc(NC(=O)NC3CCCCC3)ccc2O[C@H]1CN(C)S(C)(=O)=O	0	nt	nt	nt
C[C@H](CO)N1C[C@H](C)[C@H](CN(C)S(=O)(=O)c2cn(C)cn2)Oc2ccc(NS(=O)(=O)c3cccs3)cc2CC1=O	-1	nt	nt	nt
O=C(Nc1ccccc1F)N1CC(=O)N2[C@H](CO)[C@@H](c3ccc(-c4ccccc4)cc3)[C@@H]2C1	0	nt	nt	nt
O=C(c1ccco1)N1CCC(c2nc3c(nnn3Cc3ccc(F)cc3)c(=O)[nH]2)CC1	0	98	i	100
Cc1ccc(S(=O)(=O)Cn2cnnn2)cc1	nt	60*	i	100
CC[n+]1c(/C=C2/C=C(C)CC(C)C2)sc2ccccc21 (stereo not given)	0	114	i	nt
C/C(=C\c1ccccc1)C(=O)Nc1nc2ccc([N+](=O)[O-])cc2s1	0	96	i	nt
COc1ccc(NS(=O)(=O)c2ccc3oc(SC)nc3c2)cc1	0	96	i	nt
CCCC(=O)N1CC2(CN(S(=O)(=O)CC)C2)c2c(n(C)c3cc(OC)ccc23)[C@@H]1CO	0	nt	nt	nt
C[C@H]1CN([C@@H](C)CO)C(=O)c2cc(NS(=O)(=O)c3ccc(F)cc3)ccc2O[C@H]1CN(C)C(=O)NC1CCCCC1	0	nt	nt	nt
CCOC(=O)c1ccc(-c2ccc(/C=N/NC(=O)c3cncc(Br)c3)o2)cc1	0	99	i	nt
O=C(C[C@H]1CC[C@H]2[C@@H](COC[C@@H](O)CN2C(=O)c2ccccc2F)O1)NCc1ccc(-c2ccccc2)cc1	0	nt	nt	nt
CC(=O)c1c(C)[nH]c(C(=O)NNC(=O)COc2ccc(Cl)cc2C)c1C	0	97	i	nt
COc1ccc(S(=O)(=O)N(C)C[C@@H]2Oc3ccc(NC(=O)CCCN(C)C)cc3CC(=O)N([C@H](C)CO)C[C@@H]2C)cc1	0	nt	nt	nt
CCOC(=O)N1CCN(S(=O)(=O)c2ccc(C(=O)Nc3sc4c(c3C(N)=O)CCN(CC)C4)cc2)CC1	0	73*	i	102
O=C(Cc1ccccn1)N1CC2(C1)[C@@H](c1ccccc1)[C@@H](CO)N2C(=O)c1cccnc1	0	nt	nt	nt
CO[C@@H]1CN(C)C(=O)c2cc(NS(=O)(=O)c3ccccc3C)ccc2OC[C@@H](C)N(S(C)(=O)=O)C[C@H]1C	1	nt	nt	nt
O=C(C[C@@H]1C[C@@H]2c3cc(NC(=O)Cc4ccncc4)ccc3O[C@@H]2[C@H](CO)O1)NCc1ccc2c(c1)OCO2	0	nt	nt	nt
CCOc1ccc(CCNS(=O)(=O)c2ccc3c(c2)NC(=O)CO3)cc1OCC	1	100	i	nt
O=C(NCc1cccc(Cl)c1)c1ccc2ccccc2n1	0	70*	i	99
CO[C@@H]1CN(C)C(=O)c2ccc(NC(=O)C3CCCCC3)cc2OC[C@@H](C)N(C(=O)c2ccccc2)C[C@H]1C	0	nt	nt	nt
COc1cc(/C=C2\SC(=S)N(NC(=O)c3ccncc3)C2=O)ccc1O	0	192	i	nt
COC(=O)c1ccc(-c2n[nH]c(=O)c3ccccc23)cc1	nt	99	i	nt
COc1ccc(S(=O)(=O)N(C)C[C@H]2OCCCC[C@@H](C)Oc3ccc(NC(=O)CCC(F)(F)F)cc3C(=O)N([C@H](C)CO)C[C@H]2C)cc1	0	nt	nt	nt
COc1ccc(NC(=O)N2C[C@@H]3[C@H](c4ccccc42)[C@@H](CO)N3C(=O)C2CC2)cc1	0	nt	nt	nt
SMILES	XiGFP reactiv	ABCB6 inh 2	Myeloid diff 2	ABCB6 inh CP1
CCOC(=O)c1ccccc1NC(=O)COC(=O)c1ccccc1C(=O)N(C)c1ccccc1	0	104	i	nt
C[C@H]1CN([C@@H](C)CO)C(=O)Cc2cc(NS(=O)(=O)c3ccc(Cl)cc3)ccc2O[C@H]1CN(C)C(=O)Nc1cccc2ccccc12	-1	nt	nt	nt
CC1CCN(c2ccc3nnc(CCC(=O)N4CCCCC4)n3n2)CC1	0	98	?	100
C=CCc1cccc(/C=N/NC(=O)CCCNc2ccc(C)cc2)c1O	-1	93	i	nt
CC(C)NC(=O)N(C)C[C@H]1Oc2c(NC(=O)Nc3ccccc3)cccc2C(=O)N([C@H](C)CO)C[C@H]1C	-1	nt	nt	nt
COc1ccc(S(=O)(=O)NC(Cc2ccccc2)C(=O)O)cc1 (stereo not given)	0	95	i	nt
CCn1c(SCC#N)nc2c(c1=O)C1(CCCC1)Cc1ccccc1-2	nt	71*	i	101
CCOC(=O)/C(C#N)=C\c1cc(C)n(-c2ccccc2)c1C	nt	104	i	nt
O=C(C[C@H]1CC[C@H]2[C@@H](COC[C@H](O)CN2Cc2ccccc2F)O1)N1CCc2ccccc2C1	1	nt	nt	nt
CC1(c2ccccc2)NC(=O)N(CC(=O)Nc2ccc(Cl)c(S(=O)(=O)N3CCCCC3)c2)C1=O (stereo not given)	0	98	+	nt
CCN(CC)C(=O)Cn1cnc2sc(C(=O)Nc3cc(OC)c(OC)c(OC)c3)c(C)c2c1=O	nt	97	i	102
O=C(O)CCC(=O)NN1C(=O)c2ccccc2NC1c1ccco1 (stereo not given)	0	94	i	nt
Cc1cc(N2C(=O)CC(Cc3ccccc3)C2=O)no1 (stereo not given)	nt	72*	i	101
Cn1nccc1C(=O)Nc1sc2c(c1C#N)CCCC2	0	91	i	nt
CO[C@H]1CN(C)C(=O)c2ccc(NS(=O)(=O)CC(F)(F)F)cc2OC[C@H](C)N(C)C[C@H]1C	0	nt	nt	nt
Cc1noc(C)c1S(=O)(=O)Nc1ccc2c(c1)C(=O)N([C@@H](C)CO)C[C@@H](C)[C@@H](CN(C)C(=O)C1CCCCC1)OCCCC[C@@H](C)O2	0	nt	nt	nt
CC(C)(C)n1nnnc1C(c1ccccc1)N1CCN(C/C=C/c2ccccc2)CC1 (stereo not given)	0	97	+	nt
O=C(COC(=O)C1CCN(S(=O)(=O)c2cccs2)CC1)c1ccccc1	0	95	i	nt
Nc1c(C(=O)CSc2nnnn2-c2ccccc2)c(=O)[nH]c(=O)n1C1CC1	0	103	i	nt
COC(=O)C(NC(=O)CCc1nnc2ccc(N3CCC(C)CC3)nn12)C(C)C (stereo not given)	0	97	i	117
CC(=O)c1cccc(NC(=O)C2(C)Cc3c(-c4cccc(C(F)(F)F)c4)ccnc3O2)c1 (stereo not given)	0	76	i	100
CCOc1ccc(NC2=CC(=O)C(=O)c3ccccc32)cc1	0	99	?	nt
O=c1ccn(Cc2ccccc2)c2ccccc12	0	72*	i	97
C[C@H]1CN([C@@H](C)CO)C(=O)c2cc(C#CC3CCCC3)cnc2O[C@@H]1CN(C)C(=O)C1CC1	0	nt	nt	nt
